Assay results pooled from the literature.
Each line is one published result; the experiments were not run side by side.
Target: Aurora kinase B (AURKB, Homo sapiens, UniProt Q96GD4)

O=C(NCc1ncc(C(F)(F)F)cc1Cl)c1ccc2c(c1)C1(CCS(=O)(=O)CC1)[C@@H](C1CC1)N2S(=O)(=O)c1ccc(F)cc1 — remaining binding (cell-free assay, competition with immobilised ligand; 1 µM): 66%
C[C@@H](c1ccc(-n2cnc3c(N)ncnc32)cc1)N1CCc2nn(C)c(Cc3ccccc3)c2C1=O — remaining binding (binding, competition with immobilised ligand; 0.1 µM): 65%
C[C@@H]1CN(c2cc(-c3n[nH]c4ccc(OC5(C)CC5)cc34)ncn2)C[C@H](C)O1 — remaining binding (cell-free assay, competition with immobilised ligand; 0.1 µM): 73%
COc1cc(C(=O)N2CCC(N3CCN(C)CC3)CC2)ccc1Nc1ncc2c(n1)N(C)c1ccccc1C(=O)N2C — remaining binding (binding, competition with immobilised ligand; 10 µM): 38%
O=C(Nc1c[nH]nc1C(=O)NC1CCNCC1)c1cc(F)cc(F)c1 — remaining binding (binding, competition with immobilised ligand; 1 µM): 78%
O=C(NCCCN1CCOCC1)c1ccc(Nc2ncc(Cl)c(-c3ccc(Cl)s3)n2)cc1 — remaining binding (binding, competition with immobilised ligand; 1 µM): 15%
CN(C)c1ncc(F)c(-c2cnn3ncccc23)n1 — remaining binding (binding; 1 µM): 77%
C[C@@H]1CN(c2ccc3ncc(-c4ccc5[nH]nc(C6CC6)c5c4)n3n2)C[C@H](C)O1 — remaining binding (binding, competition with immobilised ligand; 0.5 µM): 82%
N[C@H]1CCN(c2nccc(-c3cnn4ncccc34)n2)C1 — remaining binding (binding; 1 µM): 77%
CC1=C(C#N)[C@@H](c2ccc3[nH]nc(C)c3c2)C(C#N)=C(c2ccc(Cl)cc2)N1 — remaining binding (cell-free assay, competition with immobilised ligand; 1 µM): 82.9%
Nc1ncc2c(n1)-c1c([nH]c3ccc(C#CC4CC4)cc13)CCCC2 — remaining binding (binding, competition with immobilised ligand; 1 µM): 43%
O=C(c1ccc(Nc2nccc(-c3cc4ccccc4s3)n2)cc1)N1CCC(N2CCCC2)CC1 — remaining binding (binding, competition with immobilised ligand; 1 µM): 63%
C=CC(=O)N1CCC(C(=O)NCC(=O)N2CCN(c3nc(-c4cnc(N)nc4C(F)F)nc(N4CCOCC4)n3)CC2)CC1 — remaining binding (binding, competition with immobilised ligand; 1 µM): 56%
CN([C@@H]1CCc2c(CC(=O)O)c3ccccc3n2C1)S(=O)(=O)c1ccc(F)cc1 — remaining binding (cell-free assay, competition with immobilised ligand; 1 µM): 91%
c1cncc(-c2cccc(Nc3nccc(NC4CCCCC4)n3)c2)c1 — remaining binding (binding, competition with immobilised ligand; 10 µM): 23%
COc1ccnn2ncc(-c3ccnc(N(C)C)n3)c12 — remaining binding (binding; 1 µM): 100%
Cc1c(C(=O)O)cc(-c2ccc(C3CCNCC3)cc2)c2ccc(-c3ccc(C(F)(F)F)cc3)cc12 — remaining binding (cell-free assay, competition with immobilised ligand; 1 µM): 100%
F[C@@H]1CCN(c2nccc(-c3cnn4ncccc34)n2)C1 — remaining binding (binding; 1 µM): 100%
CN(c1ccnc(CNc2nc(Nc3ccc4c(c3)CC(=O)N4)ncc2C(F)(F)F)n1)S(C)(=O)=O — remaining binding (cell-free assay, competition with immobilised ligand; 1 µM): 9.9%
COc1cnc(Nc2cccc(S(N)(=O)=O)c2)nc1N1CCN(c2ccccc2)C(=O)C1 — remaining binding (binding, competition with immobilised ligand; 1 µM): 63%
O=C1CCc2cc(Nc3cc(OC4CCOCC4)c([N+](=O)[O-])cc3Cl)ccc2N1 — remaining binding (cell-free assay, competition with immobilised ligand; 1 µM): 86%
Cc1cnc(Nc2ccc(C(=O)N3CCC(N4CCCC4)CC3)cc2)nc1-c1cc2ccccc2s1 — remaining binding (binding, competition with immobilised ligand; 1 µM): 6.8%
